From ChEMBL document CHEMBL5724801, “EUbOPEN Chemogenomics Library - Multiplex” (2024)
Several values for one entry are separate records, joined by “and”; a condition that tells them apart may be missing. Equal entries are not always repeated.

Key:
[1] = test system: HEK-293T; test: Multiplex assay against HEK293T; format: toxicity, cell-based; conditions: human
Summary of the method: (§1)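 Live cells were stained at seeding with Hoechst33342, BioTracker Green Microtubule Cytoskeleton Dye, MitoTracker Red and Annexin V Alexa Fluor 680. Following compound addition, they were imaged on a CQ1 microscope at 37°C and 5% CO2 and gated by CellPathfinder machine learning into Hoechst high-intensity objects or normal cells, with normal cells split into healthy, pyknosed or fragmented nuclei and pyknosed cells into mitotic or apoptotic. Tubulin, mitochondrial-mass and membrane-permeability phenotypes are per cents of healthy-nucleus cells.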

[2] = test system: U2OS; test: Multiplex assay against U2OS; format: toxicity, cell-based; conditions: human; summary of the method: as §1
[3] = 12 h, 1 µM, compound concentration 1 uM
[4] = 12 h, 10 µM, compound concentration 10 uM
[5] = 24 h, 1 µM, compound concentration 1 uM
[6] = 24 h, 10 µM, compound concentration 10 uM
[7] = 48 h, 1 µM, compound concentration 1 uM
[8] = 48 h, 10 µM, compound concentration 10 uM

With `CN(C)C/C=C/C(=O)Nc1ccc(C(=O)N2CCCC(Nc3ncc(Cl)c(-c4c[nH]c5ccccc45)n3)C2)cc1` (stereo not drawn) the “Population Apoptotic (%)” value [1, 3] was 46% and 63%, the “Population Fragmented Nuclei (%)” value [1, 3] was 8% and 6% and the “Population Healthy Nuclei (%)” value [1, 3] was 55% and 64%. The “Population Hoechst High Intensity Objects (%)” value [1, 3] was 30% and 23%, the “Population Membrane Permeable-Phenotype (%)” value [1, 3] was 0% and the “Population Mitochondria Different-Phenotype (%)” value [1, 3] was 87% and 89%. The “Population Mitotic Cells (%)” value [1, 3] was 53% and 36%, the “Population Normal (%)” value [1, 3] was 69% and 76% and the “Population Pyknosed Nuclei (%)” value [1, 3] was 35% and 29%. For the same compound, the “Population Tubulin-Different-Phenotype (%)” value [1, 3] was 69% and 70%, the “Total Cell Count” value [1, 3] was 227 and 231 and the “Population Apoptotic (%)” value [1, 4] was 62% and 77%. The “Population Fragmented Nuclei (%)” value [1, 4] was 12% and 7%, the “Population Healthy Nuclei (%)” value [1, 4] was 57% and 64% and the “Population Hoechst High Intensity Objects (%)” value [1, 4] was 35% and 29%. For the same compound, the “Population Membrane Permeable-Phenotype (%)” value [1, 4] was 0%, the “Population Mitochondria Different-Phenotype (%)” value [1, 4] was 95% and the “Population Mitotic Cells (%)” value [1, 4] was 37% and 22%. For the same compound, the “Population Normal (%)” value [1, 4] was 64% and 70%, the “Population Pyknosed Nuclei (%)” value [1, 4] was 30% and 28% and the “Population Tubulin-Different-Phenotype (%)” value [1, 4] was 79% and 81%. For the same compound, the “Total Cell Count” value [1, 4] was 269 and 181, the “Population Apoptotic (%)” value [1, 5] was 72% and 74% and the “Population Fragmented Nuclei (%)” value [1, 5] was 15% and 9%. The “Population Healthy Nuclei (%)” value [1, 5] was 62% and 67%, the “Population Hoechst High Intensity Objects (%)” value [1, 5] was 27% and 26% and the “Population Membrane Permeable-Phenotype (%)” value [1, 5] was 0%. For the same compound, the “Population Mitochondria Different-Phenotype (%)” value [1, 5] was 85% and 89%, the “Population Mitotic Cells (%)” value [1, 5] was 27% and 25% and the “Population Normal (%)” value [1, 5] was 72% and 73%. For the same compound, the “Population Pyknosed Nuclei (%)” value [1, 5] was 22% and 23%, the “Population Tubulin-Different-Phenotype (%)” value [1, 5] was 74% and 70% and the “Total Cell Count” value [1, 5] was 222 and 207. The “Population Apoptotic (%)” value [1, 6] was 74% and 88%, the “Population Fragmented Nuclei (%)” value [1, 6] was 19% and 10% and the “Population Healthy Nuclei (%)” value [1, 6] was 55% and 68%. For the same compound, the “Population Hoechst High Intensity Objects (%)” value [1, 6] was 49% and 34%, the “Population Membrane Permeable-Phenotype (%)” value [1, 6] was 0% and the “Population Mitochondria Different-Phenotype (%)” value [1, 6] was 96% and 98%. For the same compound, the “Population Mitotic Cells (%)” value [1, 6] was 25% and 11%, the “Population Normal (%)” value [1, 6] was 50% and 65% and the “Population Pyknosed Nuclei (%)” value [1, 6] was 24% and 20%. The “Population Tubulin-Different-Phenotype (%)” value [1, 6] was 52% and 77%, the “Total Cell Count” value [1, 6] was 314 and 197 and the “Population Apoptotic (%)” value [1, 7] was 67% and 81%. For the same compound, the “Population Fragmented Nuclei (%)” value [1, 7] was 16% and 6%, the “Population Healthy Nuclei (%)” value [1, 7] was 59% and 65% and the “Population Hoechst High Intensity Objects (%)” value [1, 7] was 30% and 26%. The “Population Membrane Permeable-Phenotype (%)” value [1, 7] was 0%, the “Population Mitochondria Different-Phenotype (%)” value [1, 7] was 79% and 95% and the “Population Mitotic Cells (%)” value [1, 7] was 32% and 18%. The “Population Normal (%)” value [1, 7] was 69% and 73%, the “Population Pyknosed Nuclei (%)” value [1, 7] was 23% and 27% and the “Population Tubulin-Different-Phenotype (%)” value [1, 7] was 71% and 74%. For the same compound, the “Total Cell Count” value [1, 7] was 239 and 184, the “Population Apoptotic (%)” value [1, 8] was 55% and 80% and the “Population Fragmented Nuclei (%)” value [1, 8] was 62% and 47%. The “Population Healthy Nuclei (%)” value [1, 8] was 14% and 30%, the “Population Hoechst High Intensity Objects (%)” value [1, 8] was 67% and 58% and the “Population Membrane Permeable-Phenotype (%)” value [1, 8] was 0%. The “Population Mitochondria Different-Phenotype (%)” value [1, 8] was 100% and 94%, the “Population Mitotic Cells (%)” value [1, 8] was 44% and 20% and the “Population Normal (%)” value [1, 8] was 32% and 41%. For the same compound, the “Population Pyknosed Nuclei (%)” value [1, 8] was 23% and 21%, the “Population Tubulin-Different-Phenotype (%)” value [1, 8] was 23% and 57% and the “Total Cell Count” value [1, 8] was 361 and 277. For the same compound, the “Population Apoptotic (%)” value [2, 3] was 77% and 83%, the “Population Fragmented Nuclei (%)” value [2, 3] was 31% and 18% and the “Population Healthy Nuclei (%)” value [2, 3] was 60% and 77%. The “Population Hoechst High Intensity Objects (%)” value [2, 3] was 2% and 0%, the “Population Membrane Permeable-Phenotype (%)” value [2, 3] was 5% and 6% and the “Population Mitochondria Different-Phenotype (%)” value [2, 3] was 3% and 5%. The “Population Mitotic Cells (%)” value [2, 3] was 22% and 16%, the “Population Normal (%)” value [2, 3] was 97% and 99% and the “Population Pyknosed Nuclei (%)” value [2, 3] was 8% and 4%. The “Population Tubulin-Different-Phenotype (%)” value [2, 3] was 4% and 8%, the “Total Cell Count” value [2, 3] was 228 and 139 and the “Population Apoptotic (%)” value [2, 4] was 80% and 75%. The “Population Fragmented Nuclei (%)” value [2, 4] was 31% and 25%, the “Population Healthy Nuclei (%)” value [2, 4] was 47% and 54% and the “Population Hoechst High Intensity Objects (%)” value [2, 4] was 5% and 2%. For the same compound, the “Population Membrane Permeable-Phenotype (%)” value [2, 4] was 33% and 23%, the “Population Mitochondria Different-Phenotype (%)” value [2, 4] was 40% and 42% and the “Population Mitotic Cells (%)” value [2, 4] was 20% and 25%. The “Population Normal (%)” value [2, 4] was 94% and 97%, the “Population Pyknosed Nuclei (%)” value [2, 4] was 20% and the “Population Tubulin-Different-Phenotype (%)” value [2, 4] was 49% and 37%. The “Total Cell Count” value [2, 4] was 233 and 121, the “Population Apoptotic (%)” value [2, 5] was 93% and 100% and the “Population Fragmented Nuclei (%)” value [2, 5] was 34% and 21%. The “Population Healthy Nuclei (%)” value [2, 5] was 53% and 67%, the “Population Hoechst High Intensity Objects (%)” value [2, 5] was 2% and 0% and the “Population Membrane Permeable-Phenotype (%)” value [2, 5] was 7% and 8%. The “Population Mitochondria Different-Phenotype (%)” value [2, 5] was 2%, the “Population Mitotic Cells (%)” value [2, 5] was 6% and 0% and the “Population Normal (%)” value [2, 5] was 97% and 99%. For the same compound, the “Population Pyknosed Nuclei (%)” value [2, 5] was 11% and the “Population Tubulin-Different-Phenotype (%)” value [2, 5] was 6% and 5%.
